In ChEMBL document CHEMBL1137147, “Low molecular weight thrombin inhibitors with excellent potency, metabolic stability, and oral bioavailability” (Bioorg Med Chem Lett, 2004):

Key:
[1] = Percent free human plasma protein binding after administration of the compound; assay type: functional
Rattus norvegicus [2] = test: Percent free rat plasma protein binding after administration of the compound; assay type: functional
Prothrombin = Prothrombin (Homo sapiens, UniProt P00734); test: Inhibition constant against human Thrombin
Rattus norvegicus [3] = test: Effect (10 ug/kg/min) on FeCl3 induced clot formation on carotid artery, expressed as no. of vessel occlusions out of 5 rats; assay type: functional
Outline: (§1)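 Anesthetized rats given test compound by intravenous infusion at 10 µg/kg/min for 180 min. Topical FeCl3 applied to the carotid artery at 120 min post dose, then carotid blood flow monitored for 60 min. Result is the number of animals with occluded vessels (n = 5 or 6).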

[4] = Area under the curve in dog when administered 1 mg/kg perorally; assay type: ADME, organism-based, Canis lupus familiaris; design: dose 1 mg/kg, route oral; details: in vivo, po
Outline: (§2)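 Amorphous TFA salts given orally at 1 mg/kg in 1% methocel to beagle dogs (n = 2). Blood sampled over 8 h post dose plus a final 24 h sample. Drug isolated from plasma by solid-phase extraction and quantified by LC–MS/MS against a standard curve. AUC and t1/2 derived from the concentration–time curve.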

[5] = Plasma half life in dog when administered 1 mg/kg perorally; assay type: ADME, organism-based, Canis lupus familiaris; design: dose 1 mg/kg, route oral; details: po; outline: as §2
Rattus norvegicus [6] = test: Effect (10 ug/kg/min) on FeCl3 induced clot formation on carotid artery, expressed as no. of vessel occlusions out of 6 rats; assay type: functional; outline: as §1

SMILES	Activity [1]	Activity (Rattus norvegicus [2])	Ki (Prothrombin)	Activity (Rattus norvegicus [3])	AUC [4]	half-life [5]	Activity (Rattus norvegicus [6])
NCc1ccc(Cl)cc1CNC(=O)[C@@H]1CCCN1C(=O)CO	1%	9%	0.5 nM	4	30 µM·h	13 h	–
CC(C)(C1CC1)[C@@H](O)C(=O)N1CC[C@H]1C(=O)NCc1cc(Cl)ccc1CN	11%	17%	3.7 nM	0	11 µM·h	4.7 h	–
C[C@](O)(C(=O)N1CCC[C@H]1C(=O)NCc1cc(Cl)ccc1CN)c1ccccc1	–	–	4.7 nM	–	21 µM·h	3.1 h	–
NCc1ccc(Cl)cc1CNC(=O)[C@@H]1CCCN1C(=O)[C@@H](O)c1ccccc1	–	–	80 nM	–	–	–	–
CC(C)(C)[C@@H](O)C(=O)N1CCC[C@H]1C(=O)NCc1cc(Cl)ccc1CN	24%	54%	2.1 nM	–	10 µM·h	5.4 h	0
NCc1ccc(Cl)cc1CNC(=O)[C@@H]1CCCN1C(=O)[C@H](O)c1ccccc1	–	–	0.9 nM	–	1.4 µM·h	2 h	–
CC(C)[C@@H](O)C(=O)N1CCC[C@H]1C(=O)NCc1cc(Cl)ccc1CN	63%	60%	5.6 nM	–	4.9 µM·h	4.2 h	2
CC(C)(C)[C@@H](O)C(=O)N1CC[C@H]1C(=O)NCc1cc(Cl)ccc1CN	21%	26%	5 nM	0	3.5 µM·h	3.4 h	–
NCc1ccc(Cl)cc1CNC(=O)[C@@H]1CCCN1C(=O)[C@H](O)C1CCCCC1	4%	36%	0.27 nM	–	1.7 µM·h	2 h	0
C[C@@](O)(C(=O)N1CCC[C@H]1C(=O)NCc1cc(Cl)ccc1CN)c1ccccc1	15%	24%	2.7 nM	–	14 µM·h	3.4 h	1
